Laboratory results taken from ChEMBL document CHEMBL3817728, “Synthesis, Evaluation, and Mechanism Study of Novel Indole-Chalcone Derivatives Exerting Effective Antitumor Activity Through Microtubule Destabilization in Vitro and in Vivo” (J Med Chem, 2016).
The source made the active and inactive calls. The rule behind the calls is not given here.

Key:
[1] = Metabolic stability in Sprague-Dawley rat liver microsomes assessed as compound remaining at 60 mins in presence of NADPH regenerating system by HPLC method; assay type: ADME; settings: read-out: Stability
Procedure, shortened: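 Test compound incubated with rat liver microsomes at 37 ℃ in buffer containing an NADPH regenerating system for the stated time. Remaining parent compound was quantified by HPLC.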

[2] = Cytotoxicity against human A2780/TAX cells assessed as growth inhibition after 48 hrs by MTT assay; assay type: functional, cell-based
Procedure, shortened: (§1)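 Drug-resistant lines were tested by a 48 h MTT viability assay. IC50 was derived from dose-response curves and reported as mean ± SE of at least three independent experiments.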

[3] = system: A549; assay: Disruption of mitochondrial membrane potential in human A549 cells assessed as red fluorescence intensity at 10 nM after 24 hrs by JC1 staining-based flow cytometric method (reference value: 99.2%); assay type: functional
[4] = Cytotoxicity against human HCT8 cells assessed as cell viability after 48 hrs by MTT assay; assay type: functional, cell-based; settings: HCT-8, 48 h
Procedure, shortened: (§2)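 Cancer cell lines treated with compound for 48 h, and viability read by MTT assay. IC50 given as mean ± SD from at least three independent experiments.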

[5] = Selectivity ratio of IC50 for human BJ cells to IC50 for human A549 cells; assay type: ADME, cell-based; settings: BJ cells versus A549 cells, read-out: Ratio IC50
Procedure, shortened: (§3)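 Selectivity ratio = IC50 in normal cells / IC50 in A549; IC50 values mean ± SE from dose-response curves of at least three independent experiments. HUVECs kept quiescent in endothelial cell medium with 0.5% fetal calf serum, no growth factor.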

[6] = system: HeLa; assay: Cytotoxicity against human HeLa cells assessed as cell viability after 48 hrs by MTT assay; assay type: functional, cell-based; procedure, shortened: as §2
[7] = system: MCF7; assay: Resistance index, ratio of IC50 for human MCF7/DX cells to IC50 for human MCF7 cells; assay type: functional
[8] = system: A549; assay: Induction of apoptosis in human A549 cells assessed as late apoptotic cells at 3 nM after 48 hrs by annexin V-FITC/propidium iodide staining-based flow cytometric method (reference value: 0.01%); assay type: functional
[9] = Cytotoxicity against human MCF10A cells assessed as growth inhibition after 48 hrs by MTT assay; assay type: cell-based; settings: MCF-10A
Procedure, shortened: (§4)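 Non-tumorigenic cells given 48 h compound exposure, and viability read by MTT. IC50 is mean ± SE from dose-response curves of at least three independent experiments. HUVECs were kept quiescent in endothelial cell medium with 0.5% fetal calf serum and no growth factor.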

[10] = system: A549; assay: Induction of apoptosis in human A549 cells assessed as late apoptotic cells at 10 nM after 48 hrs by annexin V-FITC/propidium iodide staining-based flow cytometric method (reference value: 0.01%); assay type: functional
[11] = system: A549; assay: Disruption of mitochondrial membrane potential in human A549 cells assessed as red fluorescence intensity at 1 nM after 24 hrs by JC1 staining-based flow cytometric method (reference value: 99.2%); assay type: functional
[12] = Cytotoxicity against human A549/CDDP cells assessed as growth inhibition after 48 hrs by MTT assay; assay type: functional, cell-based; settings: A549, 48 h; procedure, shortened: as §1
[13] = system: A549; assay: Disruption of mitochondrial membrane potential in human A549 cells at 1 to 10 nM after 24 hrs by JC1/Hoechst 33342 staining-based laser scanning confocal microscopy; assay type: functional, cell-based
Procedure, shortened: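 After 24 h compound treatment, A549 cells were incubated with JC-1 for 30 min and visualized by laser scanning confocal microscopy.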

[14] = system: HCT-8; assay: Resistance index, ratio of IC50 for human HCT8/VCT cells to IC50 for human HCT8 cells; assay type: functional
[15] = system: A549; assay: Induction of apoptosis in human A549 cells assessed as viable cells at 3 nM after 48 hrs by annexin V-FITC/propidium iodide staining-based flow cytometric method (reference value: 98.1%); assay type: functional; settings: A549, 48 h, read-out: Activity
Procedure, shortened: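 A549 cells exposed 24 h or 48 h at indicated concentrations, then trypsinized, harvested and stained with Annexin V-FITC and PI; flow cytometry quadrants scored as necrotic (upper left), late apoptotic (upper right), live (bottom left) and early apoptotic (bottom right). Five independent experiments, representative shown.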

[16] = Cytotoxicity against human HCT8/VCT cells assessed as growth inhibition after 48 hrs by MTT assay; assay type: functional, cell-based; procedure, shortened: as §1
[17] = system: A549; assay: Induction of apoptosis in human A549 cells assessed as necrotic cells at 3 nM after 24 hrs by annexin V-FITC/propidium iodide staining-based flow cytometric method (reference value: 0.03%); assay type: functional
[18] = system: A549; assay: Induction of apoptosis in human A549 cells assessed as late apoptotic cells at 1 nM after 48 hrs by annexin V-FITC/propidium iodide staining-based flow cytometric method (reference value: 0.01%); assay type: functional
[19] = system: A549; assay: Cell cycle arrest in human A549 cells assessed as accumulation at sub-G1 phase at 3 to 10 nM after 24 to 72 hrs by propidium iodide staining-based flow cytometric analysis; assay type: functional
Procedure, shortened: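 A549 cells exposed to compound for 24, 48 or 72 h, then trypsinized and harvested. DNA stained with propidium iodide and analyzed by flow cytometry. Percentage of cells in each cell-cycle phase was quantified from the DNA histograms, with sub-G1 taken as the hypodiploid peak. Performed at least three times; representative experiments shown.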

[20] = system: BJ; assay: Cytotoxicity against human BJ cells assessed as growth inhibition after 48 hrs by MTT assay; assay type: cell-based; procedure, shortened: as §4
[21] = Selectivity ratio of IC50 for human MCF10A cells to IC50 for human A549 cells; assay type: ADME, cell-based; settings: MCF10A cells versus A549 cells, read-out: Ratio IC50; procedure, shortened: as §3
[22] = system: A549; assay: Disruption of mitochondrial membrane potential in human A549 cells assessed as green fluorescence intensity at 1 nM after 24 hrs by JC1 staining-based flow cytometric method (reference value: 0.02%); assay type: functional
[23] = system: A549; assay: Disruption of mitochondrial membrane potential in human A549 cells assessed as green fluorescence intensity at 3 nM after 24 hrs by JC1 staining-based flow cytometric method (reference value: 0.02%); assay type: functional
[24] = system: A549; assay: Induction of apoptosis in human A549 cells assessed as necrotic cells at 1 nM after 24 hrs by annexin V-FITC/propidium iodide staining-based flow cytometric method (reference value: 0.03%); assay type: functional
[25] = system: A2780; assay: Cytotoxicity against human A2780 cells assessed as cell viability after 48 hrs by MTT assay; assay type: functional, cell-based; settings: A2780, 48 h; procedure, shortened: as §2
[26] = target: Tubulin (Sus scrofa, UniProt P02554+P02550); assay: Inhibition of porcine brain tubulin polymerization measured every 60 secs for 60 mins by DAPI staining-based fluorescence assay
[27] = system: A549; assay: Induction of apoptosis in human A549 cells assessed as early apoptotic cells at 1 nM after 24 hrs by annexin V-FITC/propidium iodide staining-based flow cytometric method (reference value: 1.07%); assay type: functional
[28] = system: A549; assay: Induction of apoptosis in human A549 cells assessed as late apoptotic cells at 10 nM after 24 hrs by annexin V-FITC/propidium iodide staining-based flow cytometric method (reference value: 0.01%); assay type: functional
[29] = Metabolic stability in Sprague-Dawley rat liver microsomes assessed as compound remaining at 120 mins in presence of NADPH regenerating system by HPLC method; assay type: ADME; settings: read-out: Stability
Procedure, shortened: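 Rat liver microsomes incubated with compound at 37 ℃ for indicated times in buffer containing NADPH regenerating system; residual parent determined by HPLC.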

[30] = system: A549; assay: Induction of apoptosis in human A549 cells assessed as early apoptotic cells at 10 nM after 48 hrs by annexin V-FITC/propidium iodide staining-based flow cytometric method (reference value: 1.95%); assay type: functional

## COc1ccc2c(/C=C(\C)C(=O)c3cc(OC)c(OC)c(OC)c3)c[nH]c2c1
[1]
  remaining at 1 h: 80.5%
[2]
  IC50: 124 nM
[3]
  Activity: 40.7%
[4]
  IC50: 6 nM
[5]
  selectivity ratio: 2970
[6]
  IC50: 7 nM
[7]
  Ratio IC50: 1.5
[8]
  Activity: 33.4%
[9]
  IC50: 2670 nM
[10]
  Activity: 70.2%
[11]
  Activity: 97.2%
[12]
  IC50: 4 nM
[13]
  Activity: Active
[14]
  Ratio IC50: 0.42
[15]
  viability at 0.003 µM: 33.9%
[16]
  IC50: 5 nM
[17]
  Activity: 1.07%
[18]
  Activity: 14.6%
[19]
  Activity: Active
[20]
  IC50: 8920 nM
[21]
  selectivity ratio: 891
[22]
  Activity: 1.78%
[23]
  Activity: 43.8%
[24]
  Activity: 1.45%
[25]
  IC50: 8 nM
[26]
  IC50: 2680 nM
[27]
  Activity: 12.8%
[28]
  Activity: 12.41%
[29]
  remaining at 2 h: 66.3%
[30]
  Activity: 8.41%
